In the RNAGym collection of RNA variant scans (doi:10.1126/science.aae0568) one finds yeast fitness data, which are given here for 167 variants.

This sample holds only a part of the variants without activity.

First the molecules themselves.
B1: tRNA (parent)
chain: GUUCCGUUGGCGUAAUGGUAACGCGUCUCCCUCCUAAGGAGAAGACUGCGGGUUCGAGUCCCGUACGGAACG

In the data set the parent is B1. Put plainly: yeast fitness relative to wild type (ratio to wild type); higher = fitter; tRNA-Arg(CCU), competitive growth, 37 C, YPD. A digest of the protocol:
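Variants of the tRNA-Arg(CCU) gene, chemically synthesised with a 3% per-site mutation rate at 69 sites, were placed at the native genomic locus in Saccharomyces cerevisiae. The pooled strains were competed in YPD at 37°C for 24 hours in six parallel replicates. Gene amplicons from the start population and from each end population were read by 100-nucleotide paired-end sequencing. Darwinian fitness relative to wild type came from changes in genotype frequencies; genotypes needed ≥ 100 starting reads, and estimates < 0.5 were set to 0.5.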
In the case of G6C A45C, the yeast fitness came out at 0.614.
In the case of G23C C24U C46U U47C, the yeast fitness is 0.684.
On to U28A U32C G39C, for which the yeast fitness came to 0.542.
With U8C A40G A43C, the yeast fitness worked out at 0.732.
As for U7A A36C, the yeast fitness amounted to 0.512.
In the case of A14C A45U A69U, the yeast fitness came to 0.619.
Regarding G10C U32C A42C A65C C66G, the yeast fitness was 0.614.
As for C46A C61U, the yeast fitness is 0.901.
For A15U C31U A70G the value was 0.629; for C27G C30A C34G A45G C62U A69G, not above 0.5; for A37G U59A, 0.663.
Then G23C A42G A69G A70C, with not above 0.5.
With G44C A69U, the yeast fitness is 0.895.
Regarding U2G G10C A45U C46U U47C U64C, the yeast fitness was not above 0.5.
Turning to U8G C27A, the yeast fitness was 0.564.
G6A A14G A45G: the yeast fitness turned out to be 0.797.
Regarding C29U G39C, the yeast fitness came to 0.65.
Take C5A U13C C29U G48C G52C A57C G58A: the yeast fitness is not above 0.5.
Regarding G10C A37C A42U, the yeast fitness is not above 0.5.
For C33U G48A C60U U64G A65U, the yeast fitness was found to be 0.606.
As to U16A C31G, the yeast fitness worked out at 0.87.
For U16A A21U C33G the value was not above 0.5.
For U28C G52C A65C the value was 0.596; for U8A C11A C31G, not above 0.5; for C27U C31U C55U, 0.643.
In the case of U3G A15C, the yeast fitness amounted to 0.511.
Then C4G C11G C33G U47A, with not above 0.5; and G17C C24U C49U U59A, with 0.533; and A20C C29U U32A, with not above 0.5.
As for C22G A37G A45C G51U, the yeast fitness is not above 0.5.
Consider G9C C22G G50A, for which the yeast fitness is not above 0.5.
Take C11U C31G A70U: the yeast fitness came out at 0.598.
On to U3G C4U A20G U35A G58A G67U, for which the yeast fitness is not above 0.5.
Take U7A C33A G50A C61G: the yeast fitness was not above 0.5.
Then C33U A43G G48C, with not above 0.5; and C11U U26G U35C G63A A70G, with not above 0.5; and C4A C22U C33G A45C U47C U53G A69C, with not above 0.5.
Turning to G18A G23A C33A U64C, the yeast fitness came out at 0.789.
Consider C11G A57U C66U, for which the yeast fitness is not above 0.5.
In the case of G17C G38C A43C A69U, the yeast fitness is not above 0.5.
In the case of C11U U64C, the yeast fitness amounted to 0.879.
G6A C29A C55U: the yeast fitness is 0.514.
As to A42U A57U, the yeast fitness came out at 0.682.
As for A14U U35C U53G, the yeast fitness was determined as 0.634.
For A37U G58A the value was 0.767; for C5U G39C, 0.769.
For A20C A43C G68U the value was not above 0.5.
On to U13A C46U, for which the yeast fitness was 0.875.
Then U28C A40U C55A, with not above 0.5; and C4U C24G U26A U28G A65U, with not above 0.5.
On to U32C U35C C49U, for which the yeast fitness was 0.659.
In the case of U13C C31A C46U A70C, the yeast fitness is not above 0.5.
On to G10C A21C C30U G41C A70U, for which the yeast fitness was not above 0.5.
Consider G18C A42U G48C U64C, for which the yeast fitness was not above 0.5.
For A36U G44C the value was 0.629; for G12A U28G C30G C49U U64C, not above 0.5.
Regarding C4A G25C C61A, the yeast fitness is 0.694.
For G18C C31G C55G A57C the value was not above 0.5; for G56C G58A, 0.607.
With A14C C24G G39A, the yeast fitness is not above 0.5.
As for C30U A40U A70C, the yeast fitness came to 0.56.
Regarding C22A C60A, the yeast fitness worked out at 0.659.
Take A14U A15G C55G C61G: the yeast fitness came out at 0.637.
On to C5U A21U U32A A40U, for which the yeast fitness turned out to be 0.634.
With C29G C30G A36G A65C, the yeast fitness is 0.505.
As for U7G G25C G56A, the yeast fitness stood at 0.697.
In the case of C5U C22U C33U G67A, the yeast fitness is not above 0.5.
In the case of C5U C24U G44C, the yeast fitness stood at 0.528.
Then A14C U16A G41C, with not above 0.5; and C5U A20U C30A G67A A70G, with 0.657; and C5A G25A C33G C46A C66A, with not above 0.5.
Consider G6C A20U A21G A37U C60G C62G, for which the yeast fitness was not above 0.5.
Then A14C A20C G67A, with not above 0.5.
Turning to U16A A37U C55G G56C, the yeast fitness was not above 0.5.
On to G10C C11U C24U C33G A36U, for which the yeast fitness is not above 0.5.
As for U2C U26G A70U, the yeast fitness is 0.703.
Take C31G G44C G52C C60G: the yeast fitness was not above 0.5.
Then C5G A65U C66G, with not above 0.5; and U3C C31U A70U, with 0.865; and U35C A37C C62U A65C, with not above 0.5.
Then U13G G41C G51A, with 0.564; and A42G C62A, with 0.786.
In the case of U3G G51A C66U, the yeast fitness is not above 0.5.
On to C5A G39A U47A G68C, for which the yeast fitness was not above 0.5.
On to A15G G41C G51C C61G, for which the yeast fitness is 0.726.
Then U7A G18A C29G A37G C60A C62G, with not above 0.5; and G6A C34U, with 0.65; and U7A A20G G41A A42C G50C A70G, with not above 0.5.
Then U7C A20U C29U C30G C34A U35A C66A, with not above 0.5; and G6A A15C G39A A65G, with not above 0.5.
As to C4G U16C G41C C62U, the yeast fitness is not above 0.5.
For G12C G18C U35A G39A U53A the value was not above 0.5; for C22A U26A A36U G56C C60G, not above 0.5.
On to U8G C24G G41A A65G, for which the yeast fitness is not above 0.5.
In the case of C4U C11G U16C C34A C60U A69G, the yeast fitness is not above 0.5.
Regarding C31A C49A G56A A65G C66A G68C, the yeast fitness is not above 0.5.
For C4A U19A A40U G48C the value was not above 0.5; for U28G C29A C55A, not above 0.5.
On to C30U C31G C34G C66A, for which the yeast fitness was not above 0.5.
As for C4G U7G G9A A20G C22A G41A, the yeast fitness was not above 0.5.
For C5A A36U, the yeast fitness worked out at 0.678.
Then A65G C66U, with 0.993.
Take C34A U47C: the yeast fitness was found to be 0.646.
C22U C61U: the yeast fitness turned out to be 0.72.
Then A21C A69C, with 0.809.
Turning to U26C U59A, the yeast fitness is 0.882.
For the variant U28A C34U A40U A45U C60A, the yeast fitness worked out at 0.706.
Turning to U3A G17A C22U, the yeast fitness was determined as 0.559.
In the case of A37C A42C C55U, the yeast fitness was 0.597.
Consider U7C C29A A65G, for which the yeast fitness is not above 0.5.
Turning to G25C U35C G58C, the yeast fitness stood at 0.558.
Turning to U3C C24U, the yeast fitness is 1.01.
On to U3A G23C A45G, for which the yeast fitness was not above 0.5.
On to G12A U13A A37G A40G U59A, for which the yeast fitness was not above 0.5.
Take G23A G25A C31U: the yeast fitness was 0.652.
For A36G C55G, the yeast fitness is 0.623.
Then C5U G39C C46U C49U G56A G68C, with 0.669.
Turning to G25C C29A G52A, the yeast fitness was determined as 0.505.
Regarding A42U A43G G67A, the yeast fitness was found to be 0.574.
On to G12A C22A A36G A37G, for which the yeast fitness is not above 0.5.
Then G6C C24A C46G, with 0.59; and G10A C34U G44A, with not above 0.5.
On to C24A A42G G63A, for which the yeast fitness is not above 0.5.
With A14G A36G A45U, the yeast fitness amounted to 0.534.
Turning to U8C C34G G48C U59C C60A A65G, the yeast fitness was not above 0.5.
For A14U A15U C49U G56C the value was not above 0.5; for U2A C4U G10C, 0.522.
Turning to U32G U35A A36G A57U, the yeast fitness was not above 0.5.
In the case of C5G U13A C22G C29G A40U U54C C61G G67A, the yeast fitness was not above 0.5.
For A21G C55U C66U, the yeast fitness was not above 0.5.
As for U19G U64C, the yeast fitness stood at 0.841.
As to G9C U16C A69C, the yeast fitness worked out at 0.562.
Take G10A A14U C31A C46A A65U: the yeast fitness was not above 0.5.
As to U19C A70C, the yeast fitness amounted to 1.03.
As for C34U U47C C55A A70U, the yeast fitness came out at 0.562.
For C4A A36C, the yeast fitness is 0.686.
On to A37G A40C A43C G67U, for which the yeast fitness is not above 0.5.
On to C11G U47A G52A G58C G63C C66G, for which the yeast fitness was found to be 0.664.
As to A21G C31A, the yeast fitness was 0.962.
In the case of C46U G50A C66G, the yeast fitness was not above 0.5.
For G10C G44U the value was 0.587; for G18C A42U G48C G68C A69U, not above 0.5; for A43U U47C C55A, not above 0.5.
On to A20U A36G G38A A40U A42G, for which the yeast fitness was not above 0.5.
As for C5A G58C C60A A70C, the yeast fitness is not above 0.5.
For C4U C49U, the yeast fitness is 0.989.
On to C4G G9A C22U C46G G56C, for which the yeast fitness is not above 0.5.
As for U16A C30U A57U, the yeast fitness is not above 0.5.
Regarding G10C A40U U47C G68A, the yeast fitness is not above 0.5.
Turning to G6A G18C C22G A65C, the yeast fitness was not above 0.5.
In the case of G6C U28G, the yeast fitness was found to be 0.644.
A15G C29G C31G A37C C66A: the yeast fitness is not above 0.5.
Take U3A C22G C24U C33A G58A: the yeast fitness is not above 0.5.
Turning to C4A A14U A20C U28G G58C C61A, the yeast fitness is not above 0.5.
For G17A U26C C61U G67A the value was not above 0.5; for C5U U13C U35G C49U, 0.608; for C33U C34G, 0.648.
U13G C61A G67A: the yeast fitness was not above 0.5.
With C22U U59A C61G, the yeast fitness was 0.547.
For the variant C29G A36C G41A G50A U53C, the yeast fitness was not above 0.5.
With A21U C22U A43G, the yeast fitness is not above 0.5.
As for C5U C30G C61A, the yeast fitness is not above 0.5.
For U3A C24U C31G G44C A69U the value was not above 0.5; for A15U A57U A65C, 0.586; for U13A A40U A43C, 0.693.
In the case of G6C C22A A57U, the yeast fitness was not above 0.5.
In the case of U8A C31G C34U C55U G58A C61U, the yeast fitness is not above 0.5.
